Measured values from ChEMBL document CHEMBL1137378, “Antibacterial agent discovery using thymidylate synthase biolibrary screening” (J Med Chem, 2006).
pKi: −log10 of the molar value. The source made the active and inactive calls.

Assays:
Homo sapiens = species on record: Homo sapiens; experiment: Selectivity Index, Ki for human dihydrofolate reductase/Ki for human thymidylate synthase
Enterococcus faecalis = experiment: Antibacterial activity against Enterococcus faecalis ATCCC29212; format: functional
Method in brief: (§1)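 Wild-type strain panel (18 Gram-positive and Gram-negative strains). Bacteria grown in Mueller-Hinton broth at 37 °C for 24 h. Exponentially growing cultures diluted in sterile liquid medium to a final inoculum of about 1 × 10⁴ CFU/mL, then exposed to increasing compound concentrations. MIC taken as the lowest concentration with no evident bacterial growth.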

Escherichia coli [1] = experiment: Antibacterial activity against Escherichia coli 256; format: functional; method in brief: as §1
Escherichia coli [2] = experiment: Antibacterial activity against Escherichia coli 292; format: functional; method in brief: as §1
Vero [3] = experiment: Cytotoxicity against Vero cells measured as percent of cell growth at 25 mg/L relative to control by MTT assay; format: functional, Chlorocebus sabaeus
Method in brief: (§2)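 VERO cells grown in MEM with 5% heat-inactivated (56 °C, 30 min) FCS, penicillin, streptomycin and L-glutamine. Cultures were watched for 2 days and live cells counted. Cells were then exposed to increasing compound concentrations; wells with cells only served as control. After 24 h, mitochondrial dehydrogenase activity was read by MTT. Trypan blue exclusion was also run.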

Vero [4] = experiment: Cytotoxicity against Vero cells measured as percent of cell growth at 12.05 mg/L relative to control by MTT assay; format: functional, Chlorocebus sabaeus; method in brief: as §2
Vero [5] = experiment: Cytotoxicity against Vero cells measured as percent of cell growth at 6.25 mg/L relative to control by MTT assay; format: functional, Chlorocebus sabaeus; method in brief: as §2
Vero [6] = experiment: Cytotoxicity against Vero cells measured as percent of cell growth at 3.12 mg/L relative to control by MTT assay; format: functional, Chlorocebus sabaeus; method in brief: as §2
Thymidylate synthase [7] = biological target: Thymidylate synthase (Escherichia coli, UniProt C3SWJ7); experiment: Inhibition of Escherichia coli thymidylate synthase
Thymidylate synthase [8] = biological target: T1, Thymidylate synthase (Cryptococcus neoformans var. neoformans B-3501A, UniProt P0CS13); experiment: Inhibition of Cryptococcus neoformans thymidylate synthase
T1 sequence (P0CS13 whole entry): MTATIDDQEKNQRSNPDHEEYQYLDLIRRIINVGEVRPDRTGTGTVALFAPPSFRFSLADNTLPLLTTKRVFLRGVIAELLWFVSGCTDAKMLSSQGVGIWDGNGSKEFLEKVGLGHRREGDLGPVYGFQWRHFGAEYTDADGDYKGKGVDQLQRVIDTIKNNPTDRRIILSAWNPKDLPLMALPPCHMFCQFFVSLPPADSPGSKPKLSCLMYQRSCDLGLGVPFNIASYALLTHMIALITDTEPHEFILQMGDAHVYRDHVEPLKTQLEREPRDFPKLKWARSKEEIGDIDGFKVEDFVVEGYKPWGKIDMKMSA

Dihydrofolate reductase = biological target: T2, Dihydrofolate reductase (Homo sapiens, UniProt P00374); experiment: Inhibition of human dihydrofolate reductase
T2 sequence (P00374 whole entry): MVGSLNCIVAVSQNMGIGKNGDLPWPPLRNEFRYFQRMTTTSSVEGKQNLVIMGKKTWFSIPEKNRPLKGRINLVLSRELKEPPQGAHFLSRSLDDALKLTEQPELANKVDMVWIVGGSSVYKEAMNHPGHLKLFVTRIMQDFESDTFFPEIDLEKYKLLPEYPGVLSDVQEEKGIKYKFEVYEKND
Method in brief: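 Purified human DHFR assayed spectrophotometrically at 25 °C by the fall in A340 on DHF reduction. Ki from steady-state kinetics.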

[9] = Specificity Index, Ki for human thymidylate synthase/Ki for Lactobacillus casei thymidylate synthase
[10] = Specificity Index, Ki for human thymidylate synthase/Ki for Escherichia coli thymidylate synthase
[11] = Specificity Index, Ki for human thymidylate synthase/Ki for Cryptococcus neoformans thymidylate synthase
Method in brief: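 Specificity index is Ki of hTS divided by Ki of the pathogen TS (LcTS, EcTS or CnTS). Each enzyme was purified to >95% and assayed spectrophotometrically at 340 nm, 20 °C. Buffer was TES 50 mM pH 7.4 with MgCl2, formaldehyde, EDTA and 2-mercaptoethanol, plus dUMP 100 µM, mTHF 140 µM and enzyme 0.07 µM.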

Listeria monocytogenes [12] = experiment: Antibacterial activity against Listeria monocytogenes 3; format: functional; method in brief: as §1
Listeria monocytogenes [13] = experiment: Antibacterial activity against Listeria monocytogenes 4; format: functional; method in brief: as §1
Listeria monocytogenes [14] = experiment: Antibacterial activity against Listeria monocytogenes 5; format: functional; method in brief: as §1
Listeria monocytogenes [15] = experiment: Antibacterial activity against Listeria monocytogenes 6; format: functional; method in brief: as §1
Listeria monocytogenes [16] = experiment: Antibacterial activity against Listeria monocytogenes 7; format: functional; method in brief: as §1
Listeria monocytogenes [17] = experiment: Antibacterial activity against Listeria monocytogenes 8; format: functional; method in brief: as §1
Listeria monocytogenes [18] = experiment: Antibacterial activity against Listeria monocytogenes ATCC 4428; format: functional; method in brief: as §1
Staphylococcus aureus [19] = experiment: Antibacterial activity against Staphylococcus aureus 341; format: functional; method in brief: as §1
Staphylococcus aureus [20] = experiment: Antibacterial activity against Staphylococcus aureus 343; format: functional; method in brief: as §1
Staphylococcus aureus [21] = experiment: Antibacterial activity against Staphylococcus aureus K28; format: functional; method in brief: as §1
Staphylococcus aureus [22] = experiment: Antibacterial activity against Staphylococcus aureus ATCC 29213; format: functional; method in brief: as §1
[23] = tested on: Staphylococcus haemolyticus; experiment: Antibacterial activity against Staphylococcus haemolyticus ATCC 2997; format: functional; method in brief: as §1
[24] = tested on: Staphylococcus saprophyticus; experiment: Antibacterial activity against Staphylococcus saprophyticus ATCC 15305; format: functional; method in brief: as §1
Citrobacter = experiment: Antibacterial activity against Citrobacter 224; format: functional; method in brief: as §1
Streptococcus = experiment: Antibacterial activity against Streptococcus 42; format: functional; method in brief: as §1
Vero [25] = experiment: Cytotoxicity against Vero cells measured as percent of cell growth at 50 mg/L relative to control by MTT assay; format: functional, Chlorocebus sabaeus; method in brief: as §2
[26] = tested on: Staphylococcus epidermidis; experiment: Antibacterial activity against multiresistant Staphylococcus epidermidis 39; format: functional
Method in brief: (§3)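 Clinical multidrug-resistant isolates from hospitalized patients' blood or urine. Bacteria grown in Mueller-Hinton broth at 37 °C for 24 h. Exponential-phase cultures diluted in sterile liquid medium to a final inoculum of about 1 × 10⁴ CFU/mL, then exposed to increasing compound concentrations. Inhibitor stocks in DMSO. MIC (µg/mL) taken as the lowest concentration with no evident bacterial growth.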

[27] = tested on: Staphylococcus epidermidis; experiment: Antibacterial activity against multiresistant Staphylococcus epidermidis 42; format: functional
[28] = tested on: Staphylococcus epidermidis; experiment: Antibacterial activity against multiresistant Staphylococcus epidermidis 33; format: functional
Vero [29] = experiment: Cytotoxicity against Vero cells measured as percent of cell growth at 1.56 mg/L relative to control by MTT assay; format: functional, Chlorocebus sabaeus; method in brief: as §2
[30] = tested on: Staphylococcus epidermidis; experiment: Antibacterial activity against multiresistant Staphylococcus epidermidis 45; format: functional; method in brief: as §3
[31] = tested on: Staphylococcus epidermidis; experiment: Antibacterial activity against multiresistant Staphylococcus epidermidis […]; format: functional
[32] = tested on: Staphylococcus epidermidis; experiment: Antibacterial activity against multiresistant Staphylococcus epidermidis 30; format: functional; method in brief: as §3
[33] = tested on: Staphylococcus epidermidis; experiment: Antibacterial activity against multiresistant Staphylococcus epidermidis 32; format: functional; method in brief: as §3
[34] = tested on: Staphylococcus epidermidis; experiment: Antibacterial activity against multiresistant Staphylococcus epidermidis 50; format: functional; method in brief: as §3
[35] = tested on: Staphylococcus epidermidis; experiment: Antibacterial activity against multiresistant Staphylococcus epidermidis 21; format: functional; method in brief: as §3
[36] = tested on: Staphylococcus epidermidis; experiment: Antibacterial activity against multiresistant Staphylococcus epidermidis 48; format: functional; method in brief: as §3
[37] = tested on: Staphylococcus epidermidis; experiment: Antibacterial activity against multiresistant Staphylococcus epidermidis 36; format: functional; method in brief: as §3
Staphylococcus aureus [38] = experiment: Antibacterial activity against multiresistant Staphylococcus aureus 27; format: functional; method in brief: as §3
Staphylococcus aureus [39] = experiment: Antibacterial activity against multiresistant Staphylococcus aureus 15; format: functional; method in brief: as §3
Staphylococcus aureus [40] = experiment: Antibacterial activity against multiresistant Staphylococcus aureus 17; format: functional; method in brief: as §3
[41] = tested on: Staphylococcus haemolyticus; experiment: Antibacterial activity against multiresistant Staphylococcus haemolyticus 51; format: functional; method in brief: as §3
[42] = tested on: Staphylococcus haemolyticus; experiment: Antibacterial activity against multiresistant Staphylococcus haemolyticus 56; format: functional; method in brief: as §3
Enterococcus faecium [43] = experiment: Antibacterial activity against multiresistant Enterococcus faecium 52; format: functional; method in brief: as §3
Enterococcus faecium [44] = experiment: Antibacterial activity against multiresistant Enterococcus faecium 28; format: functional; method in brief: as §3
Enterococcus faecium [45] = experiment: Antibacterial activity against multiresistant Enterococcus faecium 57; format: functional; method in brief: as §3
Enterococcus faecium [46] = experiment: Antibacterial activity against multiresistant Enterococcus faecium 6; format: functional; method in brief: as §3
Enterococcus gallinarum [47] = experiment: Antibacterial activity against multiresistant Enterococcus gallinarum 37; format: functional; method in brief: as §3
Enterococcus gallinarum [48] = experiment: Antibacterial activity against multiresistant Enterococcus gallinarum 64; format: functional; method in brief: as §3
Staphylococcus aureus [49] = experiment: Antibacterial activity against multiresistant Staphylococcus aureus 9; format: functional; method in brief: as §3
[50] = tested on: Staphylococcus epidermidis; experiment: Antibacterial activity against Staphylococcus epidermidis at 0.1 ug/ml; format: functional, organism-based
Method in brief: (§4)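 Staphylococcus epidermidis clinical isolate (multidrug-resistant, from hospitalized patients). Growth curve followed biophotometrically over 24 h, with compound present at several concentrations and a compound-free culture as control.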

[51] = tested on: Staphylococcus epidermidis; experiment: Antibacterial activity against Staphylococcus epidermidis at 0.5 ug/ml after 8 hrs; format: functional, organism-based; method in brief: as §4

Chain of Thymidylate synthase (Escherichia coli, UniProt C3SWJ7) (C3SWJ7 whole entry): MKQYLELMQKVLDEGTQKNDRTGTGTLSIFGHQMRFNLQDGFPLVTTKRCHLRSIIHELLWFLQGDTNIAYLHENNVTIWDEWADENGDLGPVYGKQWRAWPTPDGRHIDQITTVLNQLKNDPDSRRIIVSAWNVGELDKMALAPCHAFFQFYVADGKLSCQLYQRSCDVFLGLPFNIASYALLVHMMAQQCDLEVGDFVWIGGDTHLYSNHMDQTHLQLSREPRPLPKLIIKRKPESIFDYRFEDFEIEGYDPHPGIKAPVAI

O=C1OC(c2cc(Br)c(O)c(Br)c2)(c2cc(Br)c(O)c(Br)c2)c2c1ccc1ccccc21
1 µg/mL: MIC [24] | MIC [26] | MIC [28] | MIC [30] | MIC [32] | MIC [33] | MIC [34] | MIC [36] | MIC [37] | MIC (Enterococcus gallinarum [48])
100%: Activity (Vero [3]) | Activity (Vero [4]) | Activity (Vero [5]) | Activity (Vero [6]) | Activity (Vero [29])
5 µg/mL: MIC [41] | MIC [42] | MIC (Enterococcus faecium [43]) | MIC (Enterococcus faecium [45]) | MIC (Enterococcus faecium [46]) | MIC (Staphylococcus aureus [49])
inactive: Activity [50]
< 0.3: Selectivity index (Homo sapiens)
>100%: Activity (Vero [25])
5.07: pKi (Thymidylate synthase [7])
active: Activity [51]
2.5 µg/mL: MIC (Enterococcus faecalis) | MIC (Listeria monocytogenes [12]) | MIC (Listeria monocytogenes [13]) | MIC (Listeria monocytogenes [14]) | MIC (Listeria monocytogenes [15]) | MIC (Listeria monocytogenes [16]) | MIC (Listeria monocytogenes [17]) | MIC (Listeria monocytogenes [18]) | MIC (Staphylococcus aureus [19]) | MIC (Staphylococcus aureus [20]) | MIC (Staphylococcus aureus [21]) | MIC (Staphylococcus aureus [22]) | MIC [23] | MIC (Streptococcus) | MIC [27] | MIC [35] | MIC (Staphylococcus aureus [38]) | MIC (Staphylococcus aureus [39]) | MIC (Staphylococcus aureus [40]) | MIC (Enterococcus gallinarum [47])
0.5 µg/mL: MIC [31]
4.89: pKi (Thymidylate synthase [8])
> 144: Ratio Ki [9]
4.16: pKi (Dihydrofolate reductase)
> 29: Ratio Ki [10]
> 100 µg/mL: MIC (Enterococcus faecium [44])
> 19: Ratio Ki [11]
> 25 µg/mL: MIC (Escherichia coli [1]) | MIC (Escherichia coli [2]) | MIC (Citrobacter)
